Experimental findings from ChEMBL document CHEMBL4152337, “Novel indolo-sophoridinic scaffold as Topo I inhibitors: Design, synthesis and biological evaluation as anticancer agents” (Eur J Med Chem, 2018) are described below.

Assay type in all cases: functional, cell-based
One test concerns HepG2. Description: Cytotoxicity against human HepG2 cells assessed as reduction in cell viability after 48 hrs by MTT assay. As to conditions: HepG2, 48 h. In a few lines: (§1)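 Cells at 3–4 × 10⁴/mL in DMEM + 10% FBS, pre-incubated 24 h in 5% CO₂. Then exposed 48 h to serial dilutions at 1, 5, 10, 20 and 50 µM; final DMSO <0.1%. MTT (5 mg/mL solution) added for 4 h at 37 °C, supernatant removed, formazan dissolved in DMSO, colorimetric read-out.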
Background: Tetrazolium dyes change colour on reduction, which living cells bring about.

Another test deals with CNE-2. Description: Cytotoxicity against human CNE2 cells assessed as reduction in cell viability after 48 hrs by MTT assay. As to conditions: CNE-2, 48 h. In a few lines: as §1
For another test, the system named is A549. Description: Cytotoxicity against human A549 cells assessed as reduction in cell viability after 48 hrs by MTT assay. The settings on record: A549, 48 h. In a few lines:
as §1

A value given as a limit tells only on which side of the number the result lay.

In the case of `COC(=O)CCC[C@@H]1[C@H]2CCCN3CCC[C@H](CN1Cc1c[nH]c4ccc(F)cc14)[C@@H]23`, the IC50 in the test with HepG2, with CNE-2 and in the test on A549 was greater than 50 µM throughout.
For the molecule `COC(=O)CCC[C@@H]1[C@H]2CCCN3CCC[C@H](CN1Cc1cn(Cc4ccc(C(F)(F)F)cc4)c4ccc(F)cc14)[C@@H]23`, the IC50 (commonly the midpoint of a concentration-inhibition curve) in the test on HepG2 is 7.7 µM; with CNE-2 it was 6.9 µM; with A549 it was 12.8 µM.
For `COC(=O)CCC[C@@H]1[C@H]2CCCN3CCC[C@H](CN1Cc1cn(Cc4cccc(F)c4)c4ccccc14)[C@@H]23`, the IC50 in the test with HepG2 turned out to be 12.1 µM; in the test with CNE-2, 12.1 µM; in the test on A549, 42.3 µM.
`COC(=O)CCC[C@@H]1[C@H]2CCCN3CCC[C@H](CN1Cc1cn(Cc4c(Cl)cccc4Cl)c4ccc(F)cc14)[C@@H]23`: the concentration for half-maximal inhibition (IC50) turned out to be 18.4 µM in the test on HepG2, 9.3 µM in the test with CNE-2 and 39.8 µM with A549.
The corresponding values for `COC(=O)CCC[C@@H]1[C@H]2CCCN3CCC[C@H](CN1Cc1cn(Cc4c(Cl)cccc4Cl)c4ccccc14)[C@@H]23` are 8.5 µM, 6.7 µM and 3.7 µM.
For the molecule `COC(=O)CCC[C@@H]1[C@H]2CCCN3CCC[C@H](CN1Cc1c[nH]c4ccc(C)cc14)[C@@H]23`, the IC50 in the test on HepG2 was 23.8 µM; in the test on CNE-2, 49.4 µM; with A549, greater than 50 µM.
The corresponding values for `COC(=O)CCC[C@@H]1[C@H]2CCCN3CCC[C@H](CN1Cc1c[nH]c4ccc(OC)cc14)[C@@H]23` are greater than 50 µM, greater than 50 µM and greater than 50 µM.
As to `COC(=O)CCC[C@@H]1[C@H]2CCCN3CCC[C@H](CN1Cc1c[nH]c4cccc(F)c14)[C@@H]23`, the IC50 with HepG2, with CNE-2 and in the test with A549 was greater than 50 µM throughout.
For the molecule `CCCCn1cc(CN2C[C@H]3CCCN4CCC[C@@H]([C@H]34)[C@H]2CCCC(=O)OC)c2ccccc21`, the IC50 in the test on HepG2 was found to be 6.2 µM; in the test with CNE-2 it was 8.6 µM; in the test with A549, 42.8 µM.
Regarding `COC(=O)CCC[C@@H]1[C@H]2CCCN3CCC[C@H](CN1Cc1cn(Cc4ccc(F)cc4)c4ccccc14)[C@@H]23`, the IC50 in the test with HepG2 stood at 8.6 µM; in the test with CNE-2 it was 3.5 µM; with A549, 29.6 µM.
The matching figures for `COC(=O)CCC[C@@H]1[C@H]2CCCN3CCC[C@H](CN1Cc1cn(Cc4ccc(Br)cc4)c4ccccc14)[C@@H]23`: 4.8 µM, 4.3 µM and 3.5 µM.
With `COC(=O)CCC[C@@H]1[C@H]2CCCN3CCC[C@H](CN1Cc1c[nH]c4cc(F)ccc14)[C@@H]23`, the IC50 with HepG2 was greater than 50 µM; with CNE-2, 17.1 µM; in the test with A549 it was greater than 50 µM.
`COC(=O)CCC[C@@H]1[C@H]2CCCN3CCC[C@H](CN1Cc1cn(Cc4ccc(C(F)(F)F)cc4)c4ccccc14)[C@@H]23`: the values for the concentration for half-maximal inhibition (IC50) in the test on HepG2, in the test with CNE-2 and with A549 were 6.1 µM, 4.8 µM and 7.4 µM, respectively.
As to `COC(=O)CCC[C@@H]1[C@H]2CCCN3CCC[C@H](CN1Cc1c[nH]c4ccc(C#N)cc14)[C@@H]23`, the half-inhibitory concentration (IC50) was greater than 50 µM in the test on HepG2, 15.3 µM in the test with CNE-2 and greater than 50 µM with A549.
For the molecule `COC(=O)CCC[C@@H]1[C@H]2CCCN3CCC[C@H](CN1Cc1c[nH]c4ccc(Cl)cc14)[C@@H]23`, the concentration for half-maximal inhibition (IC50) in the test with HepG2 was greater than 50 µM; with CNE-2, 17.9 µM; in the test on A549, greater than 50 µM.
In the case of `COC(=O)CCC[C@@H]1[C@H]2CCCN3CCC[C@H](CN1Cc1c[nH]c4ccccc14)[C@@H]23`, the half-maximal inhibitory concentration (IC50) stood at 36.5 µM with HepG2, 12.1 µM in the test on CNE-2 and 27.8 µM with A549.
The corresponding values for `COC(=O)CCC[C@@H]1[C@H]2CCCN3CCC[C@H](CN1Cc1cn(CC4CC4)c4ccccc14)[C@@H]23` are 14.4 µM, 13.4 µM and 30.3 µM.
The corresponding values for `COC(=O)CCC[C@@H]1[C@H]2CCCN3CCC[C@H](CN1Cc1c(C(=O)OC)[nH]c4ccccc14)[C@@H]23` are greater than 50 µM, 26.4 µM and greater than 50 µM.
On to `COC(=O)CCC[C@@H]1[C@H]2CCCN3CCC[C@H](CN1Cc1cn(Cc4ccccc4F)c4ccccc14)[C@@H]23`, for which the IC50 was determined as 21.7 µM in the test with HepG2, 14.8 µM in the test with CNE-2 and 49.3 µM with A549.
Turning to `COC(=O)CCC[C@@H]1[C@H]2CCCN3CCC[C@H](CN1Cc1c[nH]c4ccc([N+](=O)[O-])cc14)[C@@H]23`, the half-inhibitory concentration (IC50) in the test on HepG2, in the test with CNE-2 and with A549 was greater than 50 µM in each case.
For the molecule `OCCCC[C@@H]1[C@H]2CCCN3CCC[C@H](CN1Cc1c[nH]c4ccccc14)[C@@H]23`, the IC50 in the test on HepG2, in the test on CNE-2 and in the test on A549 was greater than 50 µM throughout.
For `CC[C@@]1(O)C(=O)OCc2c1cc1n(c2=O)Cc2cc3ccccc3nc2-1` [CAMPTOTHECIN], the half-maximal inhibitory concentration (IC50) in the test on HepG2 is 13.2 µM; with CNE-2, 0.1 µM; in the test on A549 it was 5.5 µM.
Turning to `CCn1cc(CN2C[C@H]3CCCN4CCC[C@@H]([C@H]34)[C@H]2CCCC(=O)OC)c2ccccc21`, the IC50 in the test on HepG2 worked out at 12.8 µM; in the test with CNE-2 it was 19.4 µM; in the test on A549 it was 37.4 µM.
As for `COC(=O)CCC[C@@H]1[C@H]2CCCN3CCC[C@H](CN1Cc1c[nH]c4ccc(Br)cc14)[C@@H]23`, the IC50 worked out at 31.8 µM with HepG2, 20.2 µM in the test with CNE-2 and 39.9 µM with A549.
Consider `COC(=O)CCC[C@@H]1[C@H]2CCCN3CCC[C@H](CN1Cc1cn(C)c4ccccc14)[C@@H]23`, for which the half-inhibitory concentration (IC50) with HepG2 was determined as 15.2 µM; with CNE-2 it was 43.4 µM; with A549, 42.8 µM.
For `COC(=O)CCC[C@@H]1[C@H]2CCCN3CCC[C@H](CN1Cc1cn(Cc4ccc(Cl)cc4)c4ccc(F)cc14)[C@@H]23`, the IC50 in the test on HepG2 turned out to be 7.3 µM; in the test on CNE-2 it was 6.1 µM; in the test on A549, 10.6 µM.
